Compound activity from PubChem BioAssay.
TCR CD3 inh: inhibitors of human TCR-CD3 interaction, primary screen, biochemical, fluorescence, TAMRA-labeled TCR probe | T-cell receptor (TCR) | 360,000 compounds, 0.37% hits | inhibition, % at 9.4 µM; in the data active = inhibition above about 19%;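 note: recombinant mutant TCR 2C K166C tagged with TAMRA read by polarization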
SIAE primary: human SIAE inhibitors, primary screen, biochemical, fluorescence polarization, FP-Rh probe, 1536-well HTS | inhibition, % at 9.66 µM | Sialate O-acetylesterase (Homo sapiens), Q9HAT2 | 370,000 compounds, 0.69% hits | SIAE FP-Rh probe binding;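 active = inhibition above a cutoff: mean of compounds within the control limits plus 3 SD of those, cut at about 17% in these data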
PAD4 inh: human PAD4 inhibitors, primary screen, biochemical, fluorescence polarization, 1536-well format; recombinant PAD4, RCA probe fluorescence polarization; Protein-arginine deiminase type-4 (Homo sapiens), Q9UM07; 330,000 compounds, 0.41% hits; inhibition, % at 6.36 µM;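 active = percent inhibition above a cutoff equal to the mean of all tested compounds plus 3 SD, cut at about 15% in these data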
PRMT1 FP inh: PRMT1 methyltransferase inhibitors, primary screen, biochemical, fluorescence polarization | recombinant PRMT1, activity-based probe fluorescence polarization | inhibition, % at 2.79 µM | 370,000 compounds, 1.3% hits;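 active = inhibition above about 21% made by adding two undisclosed values, limit read from the data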
ABHD4 inh: ABHD4 inhibitors, primary screen, biochemical, fluorescence polarization, mouse; 370,000 compounds, 0.54% hits; AID 720543, 2013; inhibition, % at 8.92 µM; purified mABHD4, FP-Rh probe fluorescence polarization; (Lyso)-N-acylphosphatidylethanolamine lipase (Mus musculus), Q8VD66;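 active = inhibition exceeding the mean over every tested compound plus 3 SD, cut at about 30% in these data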
Target sequence (Q8VD66 whole entry, looked up): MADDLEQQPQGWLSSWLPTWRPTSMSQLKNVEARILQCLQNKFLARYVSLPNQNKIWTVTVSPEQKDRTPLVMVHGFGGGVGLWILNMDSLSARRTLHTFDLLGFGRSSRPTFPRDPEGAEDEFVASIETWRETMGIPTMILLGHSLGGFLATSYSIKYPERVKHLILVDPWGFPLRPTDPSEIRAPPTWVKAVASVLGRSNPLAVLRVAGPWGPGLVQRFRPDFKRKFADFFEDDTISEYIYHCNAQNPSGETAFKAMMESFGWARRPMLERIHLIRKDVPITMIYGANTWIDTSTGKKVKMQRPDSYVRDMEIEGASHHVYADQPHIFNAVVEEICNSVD
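Test system: mABHD4 protein | Buffer or medium: HEPES pH 7.0 buffer, 150 mM NaCl, 0.01% Pluronic F-127 | Probe or stimulus: FP-Rh fluorescent activity-based probe, added after compound pre-incubation | Timing: Pre-incubation 45 min, probe exposure 60 min, at 25 °C | Technique: Fluorescence polarization, excitation 525 nm, emission 598 nm, BODIPY TMR filters | Repeats: Single well per compound (singlicate)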
HTRA1 inh: HTRA1 serine protease inhibitors, primary screen, biochemical, fluorescence polarization, HTS. recombinant HTRA1, FP-rhodamine activity-based probe. inhibition, % at 5.96 µM. AID 504803, 2011. 340,000 compounds, 0.5% hits. Q92743; in the data active = inhibition above about 36%
SIAE inh conf: human SIAE inhibitors, retest, confirmation, biochemical, fluorescence polarization, FP-Rh probe, triplicate. AID 1117263, 2014. shares compounds with SIAE primary. SIAE FP-Rh activity-based probe. inhibition, % at 9.66 µM. 2,300 compounds, 13% hits;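 active = mean inhibition of the replicates above the hit cutoff set in the primary screen, cut at about 17% in these data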;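 note: inhibitors lower polarization as more probe stays unbound to SIAE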
A number is an active result; 0 = inactive; - = no result shown. Shown are actives, neighbours in structure and some others; about 2.9% of the full set was active somewhere.

SMILES | TCR CD3 inh | SIAE primary | PAD4 inh | PRMT1 FP inh | ABHD4 inh | HTRA1 inh | SIAE inh conf
CN(C(=O)[C@H]1O[C@@H](n2cnc(C(N)=O)n2)[C@H](O)[C@@H]1O)c1ccccc1 | 0 | 0 | - | 0 | 0 | - | -
COc1ccc(O)c(/C=N/NC(=S)NCCc2ccccc2)c1 | 0 | 18 | 0 | 0 | 0 | 0 | 0
CSCc1cc(N2CCCC2)nc(-c2ccccc2)n1 | 0 | 19 | 0 | 0 | 0 | 0 | 0
CC[C@H](CCC(=O)N(c1ccccc1)c1ccccc1)C1CC1 | - | 0 | - | 0 | 0 | - | -
COc1ccc2nc(C)cc(N/N=C/c3cccc(OC)c3O)c2c1 | 0 | 24 | 0 | 0 | 0 | 0 | 18
Cc1ccccc1Cn1c2ccccc2c2cnn(CC(=O)NCc3ccccn3)c(=O)c21 | 0 | 20 | 0 | 0 | 0 | 0 | 0
CCOc1ccc(-n2c(SCC(=O)c3ccccc3Cl)nnc2-c2ccncc2)cc1 | - | 0 | - | 0 | 0 | - | -
COc1cccc(CO[C@H]2C=C[C@@H](c3ccccc3)O[C@@H]2CO)c1 | - | 0 | - | 0 | 0 | - | -
CCOC(=O)c1cc2c(ccn2C)n1CC(=O)N(Cc1ccccc1)c1ccc(F)cc1 | 0 | 0 | 0 | 0 | 0 | 0 | -
Oc1ccc(Br)cc1/C=N/NC(=S)NCCc1ccccc1 | 0 | 18 | 0 | 0 | 0 | 0 | 0
Cc1cc(NS(=O)(=O)c2ccc(NC(=O)CSc3nnc(-c4ccc(Cl)cc4)n3Cc3ccco3)cc2)nc(C)n1 | - | 0 | - | 0 | 0 | - | -
CCOC(=O)/C(C#N)=C\c1ccc2c(c1)OCO2 | 0 | 0 | 0 | 0 | 0 | 0 | -
C[C@H](O)[C@@H]1C(=O)N2CCc3c([nH]c4cccc(-c5ccccc5)c34)[C@@H]2C[C@@H]1N(C)C(=O)Nc1ccccc1 | 0 | 0 | - | 0 | 0 | - | -
C=CCN(CC#Cc1ccccc1)Cc1ccc2c(c1)OCO2 | - | 0 | - | 0 | 0 | - | -
CCCCn1c(NC(=O)c2ccccc2)c(C#N)c2nc3ccccc3nc21 | 0 | 0 | - | 0 | 0 | 0 | -
O=C(Nc1ccc(S(=O)(=O)Nc2nccs2)cc1)C1CCCCC1 | 0 | 20 | 0 | 0 | 0 | 0 | 0
O=C(c1ccc([N+](=O)[O-])cc1)N1CCOCC1 | 0 | 18 | - | 0 | 0 | 0 | 0
NS(=O)(=O)c1cccc(NC(=O)CC2(CC(=O)O)CCCC2)c1 | 0 | 36 | 0 | 0 | 0 | 0 | 0
Cc1ccc(S(=O)(=O)Nc2ccc3c(c2)nc(CCN2CCN(c4ccccn4)CC2)n3C)cc1 | 0 | 19 | 0 | 0 | 0 | 0 | 0
